Source: ChEMBL document CHEMBL4842367, “Strategies toward Discovery of Potent and Orally Bioavailable Proteolysis Targeting Chimera Degraders of Androgen Receptor for the Treatment of Prostate Cancer” (J Med Chem, 2021)
Active and inactive are the calls of the source. The calls are words filed in the database; no cut-off is given here.

Columns and labels:
[1] = biological target: T1, Protein cereblon/Androgen receptor (Homo sapiens, UniProt P10275+Q96SW2); assay: Protac activity at CRBN/AR in human VCaP cells assessed as induction of AR degradation at 0.001 uM measured after 24 hrs by western blot analysis relative to control; format: cell-based
Target sequence in this assay (P10275 whole entry, looked up): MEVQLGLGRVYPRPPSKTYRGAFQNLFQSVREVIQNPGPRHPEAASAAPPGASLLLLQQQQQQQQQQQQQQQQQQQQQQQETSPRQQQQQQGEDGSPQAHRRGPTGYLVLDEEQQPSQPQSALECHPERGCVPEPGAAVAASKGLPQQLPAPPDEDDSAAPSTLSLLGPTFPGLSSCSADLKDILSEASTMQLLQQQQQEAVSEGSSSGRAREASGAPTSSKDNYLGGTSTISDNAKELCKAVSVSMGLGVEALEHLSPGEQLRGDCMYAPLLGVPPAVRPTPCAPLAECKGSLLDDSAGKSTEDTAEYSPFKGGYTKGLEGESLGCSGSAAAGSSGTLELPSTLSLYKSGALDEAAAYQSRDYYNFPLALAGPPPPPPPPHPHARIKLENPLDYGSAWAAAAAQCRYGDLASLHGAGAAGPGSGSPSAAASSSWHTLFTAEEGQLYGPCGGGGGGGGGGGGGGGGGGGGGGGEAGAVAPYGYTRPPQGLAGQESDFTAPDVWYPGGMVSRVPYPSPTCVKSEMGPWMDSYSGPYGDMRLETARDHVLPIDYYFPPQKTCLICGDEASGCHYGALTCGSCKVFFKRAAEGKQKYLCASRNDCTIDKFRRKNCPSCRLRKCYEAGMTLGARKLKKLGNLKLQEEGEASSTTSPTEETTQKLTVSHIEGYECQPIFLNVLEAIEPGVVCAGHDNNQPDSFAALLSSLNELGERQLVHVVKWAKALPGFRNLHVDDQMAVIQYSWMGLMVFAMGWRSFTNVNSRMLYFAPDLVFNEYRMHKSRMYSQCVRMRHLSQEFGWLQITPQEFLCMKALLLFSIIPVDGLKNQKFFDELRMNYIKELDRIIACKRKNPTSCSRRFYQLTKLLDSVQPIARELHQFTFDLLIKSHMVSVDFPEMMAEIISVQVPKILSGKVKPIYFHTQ
Target sequence in this assay (Q96SW2 whole entry, looked up): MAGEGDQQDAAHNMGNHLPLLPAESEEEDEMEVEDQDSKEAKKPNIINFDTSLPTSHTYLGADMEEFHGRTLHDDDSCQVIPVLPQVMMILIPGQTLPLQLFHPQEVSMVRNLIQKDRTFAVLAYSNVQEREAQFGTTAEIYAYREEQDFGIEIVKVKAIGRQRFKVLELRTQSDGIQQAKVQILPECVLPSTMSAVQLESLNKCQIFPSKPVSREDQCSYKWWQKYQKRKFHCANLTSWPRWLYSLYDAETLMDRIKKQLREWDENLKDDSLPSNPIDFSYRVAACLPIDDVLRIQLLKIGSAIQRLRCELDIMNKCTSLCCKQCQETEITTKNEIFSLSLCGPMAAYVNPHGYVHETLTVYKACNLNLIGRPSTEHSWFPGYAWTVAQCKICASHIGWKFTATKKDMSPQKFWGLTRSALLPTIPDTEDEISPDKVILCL

[2] = biological target: T1, Protein cereblon/Androgen receptor; assay: Protac activity at CRBN/AR in human VCaP cells assessed as induction of AR degradation at 0.01 uM measured after 24 hrs by western blot analysis relative to control; format: cell-based
Summary of the method: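 VCaP cells treated 24 h at 1, 10, 100 and 1000 nM; lysed in RIPA with protease/phosphatase inhibitors, run on 4–12% SDS-PAGE, blotted to PVDF. AR bands background-subtracted and normalized to loading control; degradation relative to DMSO, average of three independent experiments.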
Target sequence in this assay (P10275 whole entry, looked up): as the sequence (P10275 whole entry, looked up) above
Target sequence in this assay (Q96SW2 whole entry, looked up): as the sequence (Q96SW2 whole entry, looked up) above

[3] = biological target: T1, Protein cereblon/Androgen receptor; assay: Protac activity at CRBN/AR in human VCaP cells assessed as induction of AR degradation at 0.1 uM measured after 24 hrs by western blot analysis relative to control; format: cell-based
Target sequence in this assay (P10275 whole entry, looked up): as the sequence (P10275 whole entry, looked up) above
Target sequence in this assay (Q96SW2 whole entry, looked up): as the sequence (Q96SW2 whole entry, looked up) above

[4] = biological target: T1, Protein cereblon/Androgen receptor; assay: Protac activity at CRBN/AR in human VCAP cells assessed as induction of AR degradation at 1 uM by western blot analysis relative to control; format: cell-based; settings: time 24.0 hrs
Target sequence in this assay (P10275 whole entry, looked up): as the sequence (P10275 whole entry, looked up) above
Target sequence in this assay (Q96SW2 whole entry, looked up): as the sequence (Q96SW2 whole entry, looked up) above

[5] = Plasma concentration in CB17 SCID mouse at 10 mg/kg, po measured after 1 hr by LC-MS/MS analysis; format: ADME, organism-based
Summary of the method: (§1)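 Single oral gavage at 10 mg/kg in 100% PEG200 to non-tumor-bearing male mice; three mice per time point, blood collected at 1, 3 and 6 h, plasma obtained by centrifugation and measured by LC–MS/MS; reported as mean ± SD.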

[6] = Plasma concentration in CB17 SCID mouse at 10 mg/kg, po measured after 3 hr by LC-MS/MS analysis; format: ADME, organism-based; summary of the method: as §1
[7] = Plasma concentration in CB17 SCID mouse at 10 mg/kg, po measured after 6 hr by LC-MS/MS analysis; format: ADME, organism-based; summary of the method: as §1
VCaP [8] = assay: Antitumor activity against human VCaP cells xenografted in SCID mouse assessed as tumor growth inhibition at 40 mg/kg, po measured on day 21 relative to control; format: functional; settings: 504 h, read-out: TGI
Summary of the method: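 Male CB17 SCID mice implanted s.c. with 5 × 10⁶ VCaP cells in Matrigel; at average tumor volume 150 mm³, size-matched and randomized, seven per group. Oral gavage daily for 21 days in 100% PEG200. Tumors measured 2–3 times weekly, volume = length × width²/2; TGI (%) = (Vc − Vt)/(Vc − Vo) × 100 using group medians at start and end.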

VCaP [9] = assay: Growth inhibition of human VCaP cells assessed as cell viability measured after 4 days in presence of R1881 by WST-8 assay; format: functional, cell-based; settings: 96 h
Summary of the method: (§2)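 LNCaP and VCaP cells exposed to compounds for 4 days in charcoal-stripped medium containing 0.1 nM R1881; viability read by WST-8 assay.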

LNCaP = assay: Growth inhibition of human LNCaP cells assessed as cell viability measured after 4 days in presence of R1881 by WST-8 assay; format: functional, cell-based; settings: 96 h; summary of the method: as §2
[10] = Tmax in ICR mouse at 5 mg/kg, po measured up to 24 hrs by LC-MS/MS analysis; format: ADME, organism-based; settings: in vivo
Summary of the method: (§3)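 Male ICR mice, single oral gavage (3 or 5 mg/kg) in 5% DMSO/10% solutol/85% saline, three mice per group. Separate IV tail-vein bolus group (1 or 2 mg/kg) in the same vehicle. Blood sampled at 0.083–24 h, one sample per mouse, plasma diluted threefold and analysed by LC–MS/MS; noncompartmental parameters.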

[11] = biological target: T1, Protein cereblon/Androgen receptor; assay: Protac activity at CRBN/AR in human VCaP cells assessed as induction of AR degradation measured after 24 hrs by western blot analysis
Target sequence in this assay (P10275 whole entry): as the sequence (P10275 whole entry, looked up) above
Target sequence in this assay (Q96SW2 whole entry): as the sequence (Q96SW2 whole entry, looked up) above

[12] = Half life in ICR mouse at 2 mg/kg, iv measured up to 24 hrs by LC-MS/MS analysis; format: ADME, organism-based; settings: in vivo
Summary of the method: (§4)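 Male ICR mice received a single tail-vein IV bolus in 5% DMSO/10% solutol/85% saline at 5 mL/kg. Blood was taken at 0.083, 0.25, 0.5, 1, 2, 4, 6, 8 and 24 h, with n = 3 per time point and each mouse sampled once. Plasma supernatant was diluted three times with water and analysed by LC-MS/MS, and terminal T1/2 was derived noncompartmentally.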

[13] = Oral bioavailability in ICR mouse at 5 mg/kg measured up to 24 hrs by LC-MS/MS analysis; format: ADME, organism-based; settings: in vivo; summary of the method: as §3
Mus musculus [14] = assay: Reduction in AR protein level in tumor of human VCaP cells xenografted in SCID mouse at 20 mg/kg, po single dose measured after 24 hrs by Western blot analysis; format: functional, organism-based
Summary of the method: (§5)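 SCID mice bearing VCaP xenografts given one oral dose of 20 mg/kg; tumors harvested at 6 and 24 h after dosing and AR protein measured by Western blot with GAPDH loading control.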

[15] = Plasma concentration in human VCaP cells xenografted in SCID mouse at 20 mg/kg, po single dose measured after 6 hrs by LC-MS/MS analysis; format: ADME, organism-based
Summary of the method: (§6)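 Single oral gavage, 20 mg/kg in 100% PEG200, to male SCID mice bearing one VCaP tumor each (about 200 mm³). Plasma and tumor taken at 6 and 24 h, three mice per time point. Tumors frozen, ground in liquid nitrogen, homogenized in water/acetonitrile 4:1, precipitated with cold acetonitrile; analysis by positive-ion MRM LC–MS/MS.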

[16] = Plasma concentration in human VCaP cells xenografted in SCID mouse at 20 mg/kg, po single dose measured after 24 hrs by LC-MS/MS analysis; format: ADME, organism-based; summary of the method: as §6
[17] = Drug uptake in human VCaP cells xenografted in SCID mouse tumor tissue at 20 mg/kg, po single dose measured after 6 hrs by LC-MS/MS analysis; format: ADME, organism-based, Neoplasm; settings: in vivo; summary of the method: as §6
[18] = Drug uptake in human VCaP cells xenografted in SCID mouse tumor tissue at 20 mg/kg, po single dose measured after 24 hrs by LC-MS/MS analysis; format: ADME, organism-based, Neoplasm; settings: in vivo
Summary of the method: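 Male CB17 SCID mice carried subcutaneous VCaP xenografts, implanted as 5 × 10⁶ cells in Matrigel, grown to about 200 mm³. Mice received a single oral gavage of 20 mg/kg in 100% PEG200. Tumors were collected at 6 and 24 h, three mice per time point, and frozen. They were homogenized in water/acetonitrile 4:1, protein-precipitated with cold acetonitrile, and assayed by LC-MS/MS (positive-ion MRM). Values are mean ± SD.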

Mus musculus [19] = assay: Reduction in AR protein level in tumor of human VCaP cells xenografted in SCID mouse at 20 mg/kg, po single dose measured after 6 hrs by Western blot analysis; format: functional, organism-based; summary of the method: as §5
[20] = Half life in ICR mouse at 1 mg/kg, iv measured up to 24 hrs by LC-MS/MS analysis; format: ADME, organism-based; settings: in vivo; summary of the method: as §4
[21] = Tmax in ICR mouse at 3 mg/kg, po measured up to 24 hrs by LC-MS/MS analysis; format: ADME, organism-based; settings: in vivo; summary of the method: as §3
[22] = Oral bioavailability in ICR mouse at 3 mg/kg measured up to 24 hrs by LC-MS/MS analysis; format: ADME, organism-based; settings: in vivo; summary of the method: as §3

Row | SMILES | Activity [1] [%] | Activity [2] [%] | Activity [3] [%] | Activity [4] [%] | concentration at 1 h [5] [ng/mL] | concentration at 3 h [6] [ng/mL] | concentration at 6 h [7] [ng/mL] | EC50 [11] [nM] | further results
1 | CC1(C)[C@H](NC(=O)c2ccc(N3CCN(CCNc4ccc5c(c4)C(=O)N(C4CCC(=O)NC4=O)C5=O)CC3)cc2)C(C)(C)[C@H]1Oc1ccc(C#N)c(Cl)c1 (some centres undefined) | 58 | 83 | 79 | 76 | 1240 | 919 | 604 |  | 
2 | CC1(C)[C@H](NC(=O)c2ccc(NCCCCCNc3ccc4c(c3)C(=O)N(C3CCC(=O)NC3=O)C4=O)cc2)C(C)(C)[C@H]1Oc1ccc(C#N)c(Cl)c1 (some centres undefined) | 49 | 84 | 89 | 97 | 111 | 55.9 | 2.9 |  | 
3 | CC1(C)[C@H](NC(=O)c2ccc(N3CCN(CCCNc4ccc5c(c4)C(=O)N(C4CCC(=O)NC4=O)C5=O)CC3)cc2)C(C)(C)[C@H]1Oc1ccc(C#N)c(Cl)c1 (some centres undefined) | 22 | 37 | 54 | 53 | 267 | 254 | 96.9 |  | 
4 | CNC(=O)c1ccc(N2C(=S)N(c3ccc(C#N)c(C(F)(F)F)c3)C(=O)C2(C)C)cc1F [ENZALUTAMIDE] |  |  |  |  |  |  |  |  | inhibition in vivo at 40 mg/kg (VCaP [8]): 39%
5 | CC1(C)[C@H](NC(=O)c2ccc(NCCCCCCNc3ccc4c(c3)C(=O)N(C3CCC(=O)NC3=O)C4=O)cc2)C(C)(C)[C@H]1Oc1ccc(C#N)c(Cl)c1 (some centres undefined) | 69 | 85 | 77 | 79 | 16.9 | 8 | 1.6 |  | 
6 | CN1CCN(c2ccc(C(=O)N[C@H]3C(C)(C)[C@H](Oc4ccc(C#N)c(Cl)c4)C3(C)C)cc2)CC1 |  |  |  |  |  |  |  |  | IC50 (VCaP [9]): 49 nM; IC50 (LNCaP): 81 nM
7 | CC1(C)[C@H](NC(=O)c2ccc(N3CCN(CC4CN(c5ccc6c(c5)C(=O)N(C5CCC(=O)NC5=O)C6=O)C4)CC3)cc2)C(C)(C)[C@H]1Oc1ccc(C#N)c(Cl)c1 (some centres undefined) |  |  |  |  |  |  |  | 0.2 | Tmax [10]: 4 h; t1/2 [12]: 17.8 h; F [13]: 75%; Activity (Mus musculus [14]): Active; concentration at 6 h [15]: 1360 ng/mL; concentration at 24 h [16]: 1670 ng/mL; Drug uptake [17]: 718 ng/g; Drug uptake [18]: 1740 ng/g
8 | CN1C(=O)CCC(N2C(=O)c3ccc(N4CCC(CN5CCN(c6ccc(C(=O)N[C@H]7C(C)(C)[C@H](Oc8ccc(C#N)c(Cl)c8)C7(C)C)cc6)CC5)CC4)cc3C2=O)C1=O (some centres undefined) |  |  |  |  |  |  |  |  | IC50 (VCaP [9]): 783 nM; IC50 (LNCaP): 237 nM
9 | CC1(C)[C@H](NC(=O)c2ccc(N3CCN(C4CCN(c5ccc6c(c5)C(=O)N(C5CCC(=O)NC5=O)C6=O)CC4)CC3)cc2)C(C)(C)[C@H]1Oc1ccc(C#N)c(Cl)c1 (some centres undefined) |  |  |  |  |  |  |  | 0.8 | Tmax [10]: 4 h; F [13]: 37%; Activity (Mus musculus [14]): Active; Activity (Mus musculus [19]): Active; concentration at 6 h [15]: 803 ng/mL; concentration at 24 h [16]: 776 ng/mL; Drug uptake [17]: 315 ng/kg; Drug uptake [18]: 685 ng/g
10 | CC1(C)[C@H](NC(=O)c2ccc(N3CCC(CN4CCN(c5ccc6c(c5)C(=O)N(C5CCC(=O)NC5=O)C6=O)CC4)CC3)cc2)C(C)(C)[C@H]1Oc1ccc(C#N)c(Cl)c1 (some centres undefined) |  |  |  |  |  |  |  | 0.4 | t1/2 [20]: 25.5 h; Tmax [21]: 4.7 h; F [22]: 33%
11 | CC1(C)[C@H](NC(=O)c2ccc(N3CCC(N4CCN(c5ccc6c(c5)C(=O)N(C5CCC(=O)NC5=O)C6=O)CC4)CC3)cc2)C(C)(C)[C@H]1Oc1ccc(C#N)c(Cl)c1 (some centres undefined) |  |  |  |  |  |  |  | 0.1 | t1/2 [20]: 21 h; Tmax [21]: 6 h; F [22]: 24%
